Experimental findings from ChEMBL document CHEMBL1152488, “Synthesis and evaluation of pyrido[1,2-a]pyrimidines as inhibitors of nitric oxide synthases” (Eur J Med Chem, 2009) are described below.

In data set [1] the target is T1, Nitric oxide synthase, inducible (Mus musculus) (UniProt P29477).
T1 sequence (whole entry): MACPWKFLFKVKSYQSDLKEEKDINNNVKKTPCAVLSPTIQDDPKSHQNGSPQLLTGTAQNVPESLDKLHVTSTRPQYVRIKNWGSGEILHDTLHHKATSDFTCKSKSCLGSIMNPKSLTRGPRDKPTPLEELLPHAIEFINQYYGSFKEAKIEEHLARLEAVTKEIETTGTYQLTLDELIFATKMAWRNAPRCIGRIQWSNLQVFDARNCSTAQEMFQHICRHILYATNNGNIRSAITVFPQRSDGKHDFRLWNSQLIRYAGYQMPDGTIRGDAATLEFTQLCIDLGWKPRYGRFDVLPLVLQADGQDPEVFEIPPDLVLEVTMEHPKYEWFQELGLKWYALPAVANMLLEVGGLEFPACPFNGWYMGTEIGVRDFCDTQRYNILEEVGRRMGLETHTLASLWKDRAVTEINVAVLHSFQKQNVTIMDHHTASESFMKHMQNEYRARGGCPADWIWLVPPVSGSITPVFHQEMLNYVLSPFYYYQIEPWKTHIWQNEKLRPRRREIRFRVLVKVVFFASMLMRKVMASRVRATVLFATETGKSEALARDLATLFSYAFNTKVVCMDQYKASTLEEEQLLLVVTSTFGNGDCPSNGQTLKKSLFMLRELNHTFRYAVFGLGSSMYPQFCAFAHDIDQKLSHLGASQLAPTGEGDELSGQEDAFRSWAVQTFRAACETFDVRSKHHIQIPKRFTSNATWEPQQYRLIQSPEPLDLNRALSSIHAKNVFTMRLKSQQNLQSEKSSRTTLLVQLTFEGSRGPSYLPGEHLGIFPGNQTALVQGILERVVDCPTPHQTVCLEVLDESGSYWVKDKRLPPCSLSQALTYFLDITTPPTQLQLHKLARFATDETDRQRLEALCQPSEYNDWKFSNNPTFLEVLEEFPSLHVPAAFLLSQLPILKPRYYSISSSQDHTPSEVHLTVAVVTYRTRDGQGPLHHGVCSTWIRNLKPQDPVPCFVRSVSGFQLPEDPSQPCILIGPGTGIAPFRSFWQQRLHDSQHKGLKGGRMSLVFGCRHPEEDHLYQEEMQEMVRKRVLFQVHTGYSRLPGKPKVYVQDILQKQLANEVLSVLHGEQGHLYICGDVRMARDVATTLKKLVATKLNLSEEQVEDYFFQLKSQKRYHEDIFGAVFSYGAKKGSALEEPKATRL
Nature of the data set: Inhibition of mouse iNOS expressed in insect Sf9 cells assessed as residual activity at 100 uM by Griess assay relative to control. The procedure, abridged:
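Murine iNOS produced in Sf9 insect cells. Buffer: 50 mM triethanolamine pH 7.5, 1 mM CHAPS, 10 mM 2-mercaptoethanol, 0.5 mM EDTA. Additions: 1 mM Mg2+, 5 µM FAD, 5 µM FMN, 0.5 mM NADPH, 10 µM H4B, 10 µg/ml CaM, 1 mM L-arginine. Compound at 100 µM final, 37 °C for 20 min. NADPH removed with LDH/pyruvate, then Griess read at 543 nm. Values are % of 1% DMSO control, 5 experiments.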
(In general: Nitrite, measured by Griess reagent, commonly stands in for NO production.)

In data set [2] the target is T2, Nitric oxide synthase 3 (Bos taurus) (UniProt P29473).
T2 sequence (whole entry): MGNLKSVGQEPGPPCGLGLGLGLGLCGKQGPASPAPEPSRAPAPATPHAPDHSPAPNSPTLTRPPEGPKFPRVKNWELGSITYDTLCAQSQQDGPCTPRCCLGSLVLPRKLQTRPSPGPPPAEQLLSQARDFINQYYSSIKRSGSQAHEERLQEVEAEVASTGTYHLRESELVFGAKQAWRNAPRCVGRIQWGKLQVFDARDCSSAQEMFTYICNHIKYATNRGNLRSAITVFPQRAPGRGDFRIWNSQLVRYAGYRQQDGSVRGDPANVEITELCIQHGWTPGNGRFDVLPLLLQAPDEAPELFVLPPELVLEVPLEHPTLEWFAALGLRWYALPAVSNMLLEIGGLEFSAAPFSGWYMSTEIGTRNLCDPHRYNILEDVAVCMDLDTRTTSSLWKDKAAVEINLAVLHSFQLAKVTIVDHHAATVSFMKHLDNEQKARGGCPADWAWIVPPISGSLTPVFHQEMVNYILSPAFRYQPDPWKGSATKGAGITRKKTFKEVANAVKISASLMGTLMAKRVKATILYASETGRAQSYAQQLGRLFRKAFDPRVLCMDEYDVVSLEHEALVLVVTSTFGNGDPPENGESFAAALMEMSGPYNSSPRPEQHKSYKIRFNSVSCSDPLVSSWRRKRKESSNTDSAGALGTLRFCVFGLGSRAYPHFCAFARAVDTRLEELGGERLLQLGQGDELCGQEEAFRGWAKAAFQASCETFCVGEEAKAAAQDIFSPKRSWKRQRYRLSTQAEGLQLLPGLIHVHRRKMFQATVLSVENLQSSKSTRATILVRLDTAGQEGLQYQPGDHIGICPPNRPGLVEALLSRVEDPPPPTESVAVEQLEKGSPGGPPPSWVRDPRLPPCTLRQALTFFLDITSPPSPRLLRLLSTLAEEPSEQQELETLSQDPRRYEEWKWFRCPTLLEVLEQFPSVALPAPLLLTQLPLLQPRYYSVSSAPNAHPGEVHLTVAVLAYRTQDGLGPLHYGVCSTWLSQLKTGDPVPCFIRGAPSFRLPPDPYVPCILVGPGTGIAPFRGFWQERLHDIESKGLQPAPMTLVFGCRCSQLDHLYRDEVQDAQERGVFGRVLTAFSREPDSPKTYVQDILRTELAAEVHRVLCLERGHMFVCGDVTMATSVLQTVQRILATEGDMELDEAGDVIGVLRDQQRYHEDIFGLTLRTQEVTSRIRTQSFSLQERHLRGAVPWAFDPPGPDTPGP
Nature of the data set: Inhibition of bovine eNOS expressed in insect Sf9 cells assessed as residual activity at 100 uM by Griess assay relative to control. The procedure, abridged:
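Bovine eNOS from Sf9 cells. Reaction: triethanolamine buffer pH 7.5, 0.5 mM Ca2+, 10 µg/ml CaM, 10 µM H4B, FAD, FMN, 0.5 mM NADPH, 1 mM L-arginine, with 100 µM compound, 20 min at 37 °C. After NADPH removal by LDH/pyruvate, nitrite measured by Griess at 543 nm. Expressed as % residual activity versus 1% DMSO control, 5 experiments.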

A short description of data set [3]: Lipophilicity, log D at pH 7.4 by HPLC method. The settings on record: buffer.
Data set [4] addresses Nitric oxide synthase, inducible (Homo sapiens) (UniProt P35228). Briefly: Inhibition of human iNOS expressed in insect Sf9 cells assessed as residual activity at 100 uM by Griess assay relative to control. In outline: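 Human iNOS made in Sf9 cells, incubated at 37 °C for 20 min in 50 mM triethanolamine pH 7.5 with 1 mM Mg2+, FAD/FMN 5 µM each, 0.5 mM NADPH, 10 µM H4B, CaM and 1 mM L-arginine. Compound 100 µM final. NADPH cleared with lactate dehydrogenase/pyruvate before Griess reaction (543 nm). Residual activity relative to 1% DMSO control; mean of 5 experiments.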

For data set [5], the target named is T3, Nitric oxide synthase 3 (Homo sapiens) (UniProt P29474).
T3 sequence (whole entry): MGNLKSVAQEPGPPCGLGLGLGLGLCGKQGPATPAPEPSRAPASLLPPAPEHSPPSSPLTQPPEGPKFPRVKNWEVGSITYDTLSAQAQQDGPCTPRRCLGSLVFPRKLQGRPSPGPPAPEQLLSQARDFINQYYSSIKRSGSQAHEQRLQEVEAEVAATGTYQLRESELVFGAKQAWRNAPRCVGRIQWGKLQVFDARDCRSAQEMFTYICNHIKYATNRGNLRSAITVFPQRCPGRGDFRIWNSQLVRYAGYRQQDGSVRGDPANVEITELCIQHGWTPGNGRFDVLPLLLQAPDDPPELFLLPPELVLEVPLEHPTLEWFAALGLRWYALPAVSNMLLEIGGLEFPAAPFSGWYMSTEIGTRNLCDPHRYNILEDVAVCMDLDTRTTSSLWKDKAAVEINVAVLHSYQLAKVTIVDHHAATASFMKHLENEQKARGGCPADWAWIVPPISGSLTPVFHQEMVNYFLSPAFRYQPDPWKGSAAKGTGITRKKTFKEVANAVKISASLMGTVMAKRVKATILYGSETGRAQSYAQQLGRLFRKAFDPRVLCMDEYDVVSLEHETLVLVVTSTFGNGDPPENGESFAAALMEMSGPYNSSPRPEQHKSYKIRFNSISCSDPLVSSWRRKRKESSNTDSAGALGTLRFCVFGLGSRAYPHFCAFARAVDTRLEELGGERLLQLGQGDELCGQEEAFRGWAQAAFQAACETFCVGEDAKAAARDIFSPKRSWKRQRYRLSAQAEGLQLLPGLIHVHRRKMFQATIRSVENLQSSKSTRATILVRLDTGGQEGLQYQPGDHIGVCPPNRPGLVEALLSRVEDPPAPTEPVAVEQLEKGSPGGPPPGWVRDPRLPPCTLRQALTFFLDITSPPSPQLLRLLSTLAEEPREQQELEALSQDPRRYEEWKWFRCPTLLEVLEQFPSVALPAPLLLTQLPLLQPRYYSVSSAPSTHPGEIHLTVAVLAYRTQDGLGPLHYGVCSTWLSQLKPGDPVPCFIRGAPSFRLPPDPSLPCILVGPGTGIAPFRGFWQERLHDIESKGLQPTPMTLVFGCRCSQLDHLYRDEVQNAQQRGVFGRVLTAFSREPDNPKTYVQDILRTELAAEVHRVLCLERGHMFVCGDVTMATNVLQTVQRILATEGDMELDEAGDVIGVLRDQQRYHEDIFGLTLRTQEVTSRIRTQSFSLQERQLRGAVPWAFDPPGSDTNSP
Briefly: Inhibition of human eNOS assessed as residual activity at 100 uM by Griess assay relative to control. The procedure, abridged:
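Human eNOS expressed in Pichia pastoris. Incubated 20 min at 37 °C in triethanolamine pH 7.5 with 0.5 mM Ca2+, CaM, H4B 10 µM, FAD/FMN 5 µM, NADPH 0.5 mM, L-arginine 1 mM and compound at 100 µM final. Nitrite read by Griess (543 nm) after LDH/pyruvate NADPH removal; % of 1% DMSO control from 5 experiments.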

Chain of Nitric oxide synthase, inducible (Homo sapiens) (P35228 whole entry): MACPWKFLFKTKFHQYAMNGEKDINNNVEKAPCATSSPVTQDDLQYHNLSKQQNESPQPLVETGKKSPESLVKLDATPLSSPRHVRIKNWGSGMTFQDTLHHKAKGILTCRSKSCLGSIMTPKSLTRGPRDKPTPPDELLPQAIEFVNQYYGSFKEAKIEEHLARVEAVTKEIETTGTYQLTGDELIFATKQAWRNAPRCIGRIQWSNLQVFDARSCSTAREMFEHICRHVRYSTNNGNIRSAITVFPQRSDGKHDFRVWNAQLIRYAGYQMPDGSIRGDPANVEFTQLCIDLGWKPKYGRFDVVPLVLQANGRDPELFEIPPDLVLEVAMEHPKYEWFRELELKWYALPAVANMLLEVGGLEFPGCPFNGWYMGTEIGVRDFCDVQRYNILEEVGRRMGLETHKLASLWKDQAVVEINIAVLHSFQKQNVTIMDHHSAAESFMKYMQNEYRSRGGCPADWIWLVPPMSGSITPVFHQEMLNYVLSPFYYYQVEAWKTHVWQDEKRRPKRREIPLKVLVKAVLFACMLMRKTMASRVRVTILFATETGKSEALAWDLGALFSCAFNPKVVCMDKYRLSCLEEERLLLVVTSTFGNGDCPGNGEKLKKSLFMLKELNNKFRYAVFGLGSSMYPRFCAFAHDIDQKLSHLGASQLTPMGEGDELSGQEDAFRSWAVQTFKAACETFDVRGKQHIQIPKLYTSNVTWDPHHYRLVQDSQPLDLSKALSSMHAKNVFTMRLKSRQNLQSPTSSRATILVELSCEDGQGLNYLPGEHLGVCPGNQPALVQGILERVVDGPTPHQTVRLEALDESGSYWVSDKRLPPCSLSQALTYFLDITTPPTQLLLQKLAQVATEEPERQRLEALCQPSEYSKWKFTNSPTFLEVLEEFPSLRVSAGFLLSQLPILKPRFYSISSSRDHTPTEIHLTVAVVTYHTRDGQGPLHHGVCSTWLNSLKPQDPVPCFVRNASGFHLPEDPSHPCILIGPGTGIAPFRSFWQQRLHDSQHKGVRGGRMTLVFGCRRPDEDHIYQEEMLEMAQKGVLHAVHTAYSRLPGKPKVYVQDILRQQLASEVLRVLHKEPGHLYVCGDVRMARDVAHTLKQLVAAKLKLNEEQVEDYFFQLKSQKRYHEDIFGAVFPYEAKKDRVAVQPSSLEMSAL

Broadly, the logD is the decadic logarithm of the distribution of all forms, ionised or not, between an organic phase and buffer at a given pH. With `COc1ccc(C(=O)C2CN=C3C=CC=CN3C2)cc1` (centres undefined), the Activity in data set [1] was found to be 100%; in data set [2] it was 90%. This compound also returned a log distribution coefficient (logD) in data set [3] of 1.5.

As for `CC1=CC=CN2CC(C(=O)c3ccccc3)CN=C12` (centres undefined), the values for the Activity in data set [1] and in data set [2] were 103% and 92%, respectively.

For `COc1ccc(COc2ccc(C(=O)C3CN=C4C=C(C)C=CN4C3)cc2)cc1` (centres undefined), the Activity in data set [4] was determined as 101%; in data set [5], 46%.

Take `CC1=CC2=NCC(C(=O)c3ccc(C4CCCCC4)cc3)CN2C=C1` (centres undefined): the values for the Activity in data set [4] and in data set [5] were 70% and 42%, respectively.

In the case of `CC1=CC2=NCC(C(=O)c3ccc(O)cc3)CN2C=C1` (centres undefined), the Activity came out at 30% in data set [4] and 46% in data set [5].

As to `Cc1cccc(N)n1`, the Activity in data set [4] came to 47%; in data set [5], 83%.

On to `Cc1cc(C)nc(N)c1`, for which the results for the Activity in data set [4] and in data set [5] were 7% and 12%, respectively.

As for `CC1=CC2=NCC(C(=O)c3ccc(C(=O)O)cc3)CN2C=C1` (centres undefined), the figures for the Activity in data set [4] and in data set [5] were 93% and 94%, respectively.

For the compound `CC1=CC2=NCC(C(=O)c3ccc(-c4ccc(C(=O)O)cc4)cc3)CN2C=C1` (centres undefined), the Activity in data set [4] is 98%; in data set [5], 91%.

For the compound `Nc1ccccn1`, the Activity amounted to 95% in data set [4] and 94% in data set [5].

For the compound `CC1=CC2=NCC(C(=O)c3ccc(-c4ccc(F)cc4)cc3)CN2C=C1` (centres undefined), the values for the Activity in data set [4] and in data set [5] were 85% and 46%, respectively.

With `COc1ccc2cc(C(=O)C3CN=C4C=CC=C(C)N4C3)ccc2c1` (centres undefined), the figures for the Activity in data set [4] and in data set [5] were 80% and 6%, respectively. Further, the log distribution coefficient (logD) in data set [3] was determined as 1.9.

`CCOc1ccc(C(=O)C2CN=C3C=C(C)C=CN3C2)cc1` (centres undefined): the Activity in data set [1] turned out to be 97%; in data set [2], 87%.

Consider `O=C(c1ccc(F)cc1)C1CN=C2C=CC=CN2C1` (centres undefined), for which the Activity in data set [4] was 67%; in data set [5], 79%.

In the case of `COc1ccc2cc(C(=O)C3CN=C4C=C(C)C=C(C)N4C3)ccc2c1` (centres undefined), the Activity stood at 95% in data set [4] and 121% in data set [5]. The compound also had a logD in data set [3] of 1.9.

As for `CC1=CC=CC2=NCC(C(=O)c3ccc(-c4ccccc4)cc3)CN12` (centres undefined), the Activity was found to be 86% in data set [4] and 20% in data set [5]. This compound also displayed a logD in data set [3] of 2.1.

For `COc1cc(C(=O)C2CN=C3C=CC=CN3C2)cc(OC)c1OC` (centres undefined), the Activity in data set [1] stood at 105%; in data set [2], 86%.

As to `CC1=CC=CC2=NCC(C(=O)c3ccc4cc(C)ccc4c3)CN12` (centres undefined), the Activity in data set [4] is 88%; in data set [5], 75%. The compound also registered a logD in data set [3] of 2.1.

For `CC1=CC2=NCC(C(=O)c3ccc(OCc4ccccc4)cc3)CN2C=C1` (centres undefined), the Activity in data set [4] turned out to be 73%; in data set [5] it was 75%.

Consider `Cc1ccnc(N)c1`, for which the Activity in data set [4] came to 29%; in data set [5], 50%.

For `CC1=CC2=NCC(C(=O)c3ccc(-c4ccc(O)cc4)cc3)CN2C=C1` (centres undefined), the figures for the Activity in data set [4] and in data set [5] were 96% and 86%, respectively.

As to `CC1=CC2=NCC(C(=O)c3ccc(C#N)cc3)CN2C=C1` (centres undefined), the Activity was found to be 54% in data set [4] and 75% in data set [5].
